Measurements collected from several papers.
Lines come from different studies, so protocols differ.
Observed: cell growth or viability

| Structure (SMILES) | cell line | method | time | IC50 |
| --- | --- | --- | --- | --- |
| CN(C)c1ccc(Nc2nc(-c3ccncc3)nc3c2CC(N)CC3)cc1 (stereo not shown) | DU-145 | MTT |  | 11.5 µM |
| Cc1c(-c2ccc(N3CCc4cccc(C(=O)Nc5nc6ccccc6s5)c4C3)nc2C(=O)NCCOCCNc2cccc3c2C(=O)N(C2CCC(=O)NC2=O)C3=O)cnn1CC12CC3CC(CC(C3)C1)C2 (stereo not shown) | MOLT-4 | MTS | 48 h | 0.0214 µM |
| COc1ccc(C=C(C#N)C(=O)c2c[nH]c3ccccc23)cc1OC | MIA PaCa-2 | MTT | 48 h | 37 µM |
| O=C(CSc1nc2ccccc2s1)N/N=C/c1ccc(OCC(=O)Nc2cccc(Cl)c2)cc1 | MOLT-4 | MTS | 72 h | 7.7 µM |
| Cc1ncsc1-c1ccc([C@H](CC(=O)NCCCCNC(=O)c2nc(N3CCc4cccc(C(=O)Nc5nc6ccccc6s5)c4C3)ccc2-c2cnn(CC34CC5CC(CC(C5)C3)C4)c2C)NC(=O)[C@@H]2C[C@@H](O)CN2C(=O)[C@@H](NC(=O)C2(C#N)CC2)C(C)(C)C)cc1 | MOLT-4 | MTS | 48 h | 0.0313 µM |
| NS(=O)(=O)c1ccc(-n2nc(C(=O)NN=Cc3ccccc3O)cc2-c2ccccc2)cc1 | PaCa-2 | fluorescence | 48 h | 10.9 µM |
| FC(F)(F)c1ccc(-c2cc(CNc3cccc4cccnc34)on2)cc1 | LN-229 | MTS | 72 h | 51.8 µM |
| NS(=O)(=O)c1ccc(-n2nc(C(=O)NN3C(=O)CCC3=O)cc2-c2ccccc2)cc1 | PaCa-2 | fluorescence | 48 h | 27.4 µM |
| Cc1ncsc1-c1ccc([C@H](C)NC(=O)[C@@H]2C[C@@H](O)CN2C(=O)[C@@H](NC(=O)CCCCCC(=O)N2CCN(CC[C@H](CSc3ccccc3)Nc3ccc(S(=O)(=O)NC(=O)c4ccc(N5CCN(CC6=C(c7ccc(Cl)cc7)CCC(C)(C)C6)CC5)cc4)cc3S(=O)(=O)C(F)(F)F)CC2)C(C)(C)C)cc1 | MOLT-4 | MTS | 48 h | 0.0771 µM |
| COc1ccc2[nH]cc(C(=O)C(C#N)=Cc3cn(C)c4ccccc34)c2c1 | MIA PaCa-2 | MTT | 48 h | 4.5 µM |
| COc1cccc2c1C(=O)c1c(O)c3c(c(O)c1C2=O)C[C@@](O)(C(=O)CO)C[C@@H]3O[C@H]1C[C@H](N)[C@H](O)[C@H](C)O1 | Jurkat |  | 96 h | 0.0339 µM |
| COc1cc2[nH]cc(C(=O)C(C#N)=Cc3cn(C)c4ccccc34)c2cc1OC | MIA PaCa-2 | MTT | 48 h | 15.6 µM |
| O=c1cc(OCc2cc(-c3ccccc3)no2)c2ccccc2o1 | LN-229 | MTS | 72 h | > 100 µM |
| CCc1oc2cc(S(=O)(=O)Nc3ccc(S(=O)(=O)Nc4nccs4)cc3)ccc2c1C(=O)c1cc(Br)c(O)c(Br)c1 | T47D | MTT | 96 h | 62.2 µM |
| O=c1cc(OCc2cc(-c3ccc(Cl)cc3Cl)no2)c2ccccc2o1 | LN-229 | MTS | 72 h | > 100 µM |
| O=C(NO)c1ccc(Cn2cnc3c(Nc4ccc(Cl)cc4)ncnc32)cc1 | Jurkat | MTT | 72 h | 0.91 µM |
| Cc1ncsc1-c1ccc(CNC(=O)[C@@H]2C[C@@H](O)CN2C(=O)[C@@H](NC(=O)C2(F)CC2)C(C)(C)C)c(OCCOc2ccc(CN3CCN(c4cc(-c5ccccc5O)nnc4N)CC3)cc2)c1 | LNCaP | ATP luminescence | 7 days | 0.0161 µM |
| Nc1ccccc1NC(=O)c1ccc(Cn2cnc3c(Nc4ccc(Cl)cc4)ncnc32)cc1 | MOLT-4 | MTT | 72 h | 0.49 µM |
| Cc1ncsc1-c1ccc([C@H](C)NC(=O)[C@@H]2C[C@@H](O)CN2C(=O)[C@@H](NC(=O)CCCCCCCCCCCS(=O)(=O)NC(=O)c2nc(N3CCc4cccc(C(=O)Nc5nc6ccccc6s5)c4C3)ccc2-c2cnn(CC34CC5CC(CC(C5)C3)C4)c2C)C(C)(C)C)cc1 | MOLT-4 | MTS | 48 h | 0.0701 µM |
| NS(=O)(=O)c1ccc(-n2nc(C(=O)NN=Cc3ccc(O)cc3)cc2-c2ccccc2)cc1 | PaCa-2 | fluorescence | 48 h | 8.53 µM |
| Cc1c(-c2ccc(N3CCc4cccc(C(=O)Nc5nc6ccccc6s5)c4C3)nc2C(=O)O)cnn1CC12CC3CC(C1)CC(C(=O)NCCOCCNc1cccc4c1C(=O)N(C1CCC(=O)NC1=O)C4=O)(C3)C2 (stereo not shown) | MOLT-4 | MTS | 48 h | 0.0516 µM |
| COc1ccc(Nc2ncnc3c2ncn3Cc2ccc(C(=O)NO)cc2)cc1 | Jurkat | MTT | 72 h | 0.7 µM |
| Cc1c(-c2ccc(N3CCc4cccc(C(=O)Nc5nc6ccccc6s5)c4C3)nc2C(=O)NCCOCCOCCOCCO)cnn1CC12CC3CC(CC(C3)C1)C2 | MOLT-4 | MTS | 48 h | 0.0169 µM |
| COc1cc2[nH]cc(C(=O)C(C#N)=Cc3cn(Cc4ccc(Cl)cc4)c4ccccc34)c2cc1OC | MIA PaCa-2 | MTT | 48 h | > 40 µM |
| Cc1ncsc1-c1ccc([C@H](C)NC(=O)[C@@H]2C[C@@H](O)CN2C(=O)[C@@H](NC(=O)CCCCCCCNC(=O)c2nc(N3CCc4cccc(C(=O)Nc5nc6ccccc6s5)c4C3)ccc2-c2cnn(CC34CC5CC(CC(C5)C3)C4)c2C)C(C)(C)C)cc1 | MOLT-4 | MTS | 48 h | 0.065 µM |
| COc1cc([C@@H]2c3cc4c(cc3[C@@H](O[C@@H]3O[C@@H]5CO[C@@H](C)O[C@H]5[C@H](O)[C@H]3O)[C@H]3COC(=O)[C@H]23)OCO4)cc(OC)c1O | LN-229 | MTS | 72 h | 4.8 µM |
| Cc1c(-c2ccc(N3CCc4cccc(C(=O)Nc5nc6ccccc6s5)c4C3)nc2C(=O)NCCCCCCCCNc2cccc3c2C(=O)N(C2CCC(=O)NC2=O)C3=O)cnn1CC12CC3CC(CC(C3)C1)C2 (stereo not shown) | MOLT-4 | MTS | 48 h | > 2 µM |
| FC(F)(F)c1ccc(-c2cc(COc3cc(C(F)(F)F)nc4ccccc34)on2)cc1 | LN-229 | MTS | 72 h | > 100 µM |
